Laboratory results reported in BindingDB's records for doi:10.1016/j.bmcl.2017.11.026 (Padmashri Vikhe Patil College of Arts, 2018).

Tests used:
Tumor necrosis factor [1] = target: T1, Tumor necrosis factor (Homo sapiens, UniProt P01375); assay: Inhibition of LPS-induced TNF-alpha production in human PBMC preincubated for 30 mins followed by LPS addition measured after 5 hrs by ELISA
Summary of the method: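 Donor blood diluted 1:1 in PBS; PBMCs isolated on histopaque, washed, resuspended in RPMI 1640 with 10% FBS and antibiotics, 1 x 10^6 cells/ml (viability ≥98%). Compounds at 0.03–100 μM in DMSO (final 0.5%) for 30 min at 37 °C, 5% CO2, then E. coli 0127:B8 LPS 1 µg/mL final for 5 h. Supernatant TNF-α by ELISA; % inhibition vs vehicle; IC50 mean of three independent experiments.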

Tumor necrosis factor [2] = target: T1, Tumor necrosis factor; assay: Inhibition of LPS-induced TNF-alpha production in human MNC suspension after 20 hrs by radioimmunoassay

T1 sequence (P01375 whole entry): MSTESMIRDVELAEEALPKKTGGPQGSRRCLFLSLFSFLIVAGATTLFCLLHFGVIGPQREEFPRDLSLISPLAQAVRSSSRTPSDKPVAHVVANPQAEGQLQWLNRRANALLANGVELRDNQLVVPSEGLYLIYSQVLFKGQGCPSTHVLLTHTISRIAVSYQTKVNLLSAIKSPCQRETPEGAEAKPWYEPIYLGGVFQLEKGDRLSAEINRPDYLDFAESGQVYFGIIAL

SMILES	IC50 (Tumor necrosis factor [1]) [µM]	IC50 (Tumor necrosis factor [2]) [µM]
O=S(=O)(c1cnc2ccc(-c3cncc(F)c3)nn12)N1CCN(c2ccccn2)CC1	28	
O=S(=O)(c1cnc2ccc(Cl)nn12)N1CCN(Cc2ccccc2)CC1	30	
CCN1CCN(S(=O)(=O)c2cnc3ccc(-c4ccc(S(C)(=O)=O)cc4)nn23)CC1	15	
CS(=O)(=O)c1ccc(-c2ccc3ncc(S(=O)(=O)N4CCN(c5ccccn5)CC4)n3n2)cc1	12	
NS(=O)(=O)c1cnc2ccc(Cl)nn12	28	
O=S(=O)(c1cnc2ccc(-c3cncc(C(F)(F)F)c3)nn12)N1CCN(c2ccccn2)CC1	11	
O=S(=O)(NCC1CCCO1)c1cnc2ccc(-c3cccnc3)nn12 (configuration not stated)	4	
CCN1CCN(S(=O)(=O)c2cnc3ccc(-c4ccc(OC)cc4)nn23)CC1	20	
COc1cccc(CNS(=O)(=O)c2cnc3ccc(-c4cccnc4)nn23)c1	0.3	
O=S(=O)(c1cnc2ccc(-c3cncc(F)c3)nn12)N1CCN(Cc2ccccc2)CC1	> 30	
O=S(=O)(NCC1CCCO1)c1cnc2ccc(-c3cncc(F)c3)nn12 (configuration not stated)	4	
COc1ccc(-c2ccc3ncc(S(=O)(=O)N4CCC(C#N)(c5ccccc5)CC4)n3n2)cc1OC	0.5	
N#CC1(c2ccccc2)CCN(S(=O)(=O)c2cnc3ccc(-c4cccnc4)nn23)CC1	7	
N#CC1(c2ccccc2)CCN(S(=O)(=O)c2cnc3ccc(Cl)nn23)CC1	25	
COc1cccc(CNS(=O)(=O)c2cnc3ccc(-c4ccc(OC)nc4)nn23)c1	> 30	
O=S(=O)(c1cnc2ccc(Cl)nn12)N1CCN(c2ccccn2)CC1	> 30	
CS(=O)(=O)c1ccc(-c2ccc3ncc(S(=O)(=O)N4CCC(C#N)(c5ccccc5)CC4)n3n2)cc1	8	
N#CC1(c2ccccc2)CCN(S(=O)(=O)c2cnc3ccc(-c4cncc(C(F)(F)F)c4)nn23)CC1	20	
COc1ccc(-c2ccc3ncc(S(=O)(=O)NCC4CCCO4)n3n2)cc1 (configuration not stated)	4	
Nc1ncc(-c2ccc3ncc(S(N)(=O)=O)n3n2)cc1C(F)(F)F	4	
O=S(=O)(c1cnc2ccc(-c3cccnc3)nn12)N1CCN(Cc2ccccc2)CC1	18	

SMILES	IC50 (Tumor necrosis factor [1]) [µM]	IC50 (Tumor necrosis factor [2]) [µM]
CCN1CCN(S(=O)(=O)c2cnc3ccc(-c4cncc(F)c4)nn23)CC1	> 30	
O=S(=O)(c1cnc2ccc(Cl)nn12)N1CCN(c2ccccc2)CC1	30	
CCN1CCN(S(=O)(=O)c2cnc3ccc(-c4ccc(OC)nc4)nn23)CC1	20	
CS(=O)(=O)c1ccc(-c2ccc3ncc(S(=O)(=O)N4CCN(Cc5ccccc5)CC4)n3n2)cc1	12	
O=S(=O)(NCC1CCCO1)c1cnc2ccc(Cl)nn12 (configuration not stated)	30	
CS(=O)(=O)c1ccc(-c2ccc3ncc(S(=O)(=O)NCC4CCCO4)n3n2)cc1 (configuration not stated)	> 30	
COc1cccc(CNS(=O)(=O)c2cnc3ccc(-c4cnc(N)c(C(F)(F)F)c4)nn23)c1	> 30	
COc1cccc(CNS(=O)(=O)c2cnc3ccc(-c4cncc(C(F)(F)F)c4)nn23)c1	> 30	
CCN1CCN(S(=O)(=O)c2cnc3ccc(-c4cccnc4)nn23)CC1	15	
COc1cccc(CNS(=O)(=O)c2cnc3ccc(Cl)nn23)c1	> 30	
COc1ccc(-c2ccc3ncc(S(=O)(=O)N4CCN(c5ccccn5)CC4)n3n2)cn1	> 30	
COc1cccc(CNS(=O)(=O)c2cnc3ccc(-c4ccc(S(C)(=O)=O)cc4)nn23)c1	28	
CCN1CCN(S(=O)(=O)c2cnc3ccc(-c4cncc(C(F)(F)F)c4)nn23)CC1	9	
O=S(=O)(c1cnc2ccc(-c3cccnc3)nn12)N1CCN(c2ccccn2)CC1	11	
COc1ccc(-c2ccc3ncc(S(=O)(=O)NCC4CCCO4)n3n2)cn1 (configuration not stated)	6	
O=S(=O)(NCC1CCCO1)c1cnc2ccc(-c3cncc(C(F)(F)F)c3)nn12 (configuration not stated)	> 30	
Nc1ncc(-c2ccc3ncc(S(=O)(=O)N4CCN(c5ccccn5)CC4)n3n2)cc1C(F)(F)F	11	
COc1cccc(CNS(=O)(=O)c2cnc3ccc(-c4cncc(F)c4)nn23)c1	6	
CCN1CCN(S(=O)(=O)c2cnc3ccc(Cl)nn23)CC1	> 30	
COc1ccc([C@@H]2CNC(=O)C2)cc1OC1CCCC1 (racemic) [Adeo]		0.2
N#CC1(c2ccccc2)CCN(S(=O)(=O)c2cnc3ccc(-c4cncc(F)c4)nn23)CC1	> 30	
